Inhibition and EC50 data for 7 compounds are collected here from ChEMBL document CHEMBL2016531, “Identification of NAE Inhibitors Exhibiting Potent Activity in Leukemia Cells: Exploring the Structural Determinants of NAE Specificity” (ACS Med Chem Lett, 2011).

SMILES strings stand for the structures. The source made the active and inactive calls. The rule behind the calls is not given here. A value given as a limit tells only on which side of the number the result lay.

The target of assay [1] is Ubiquitin-like modifier-activating enzyme 5 (Homo sapiens) (UniProt Q9GZZ9). Nature of the assay: Inhibition of human recombinant UBA5 assessed as inhibition of […]-UFM1 complex formation at 10 uM after 1.5 hrs by Western blot analysis. Put shortly:
(§1)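 Cell-free gel assay. Purified human recombinant E1 incubated with its matching Ub/Ubl and E2 in 50 mM HEPES pH 7.4, 5 mM MgCl2, 1–20 μM ATP. Inhibitor at 0, 0.001, 0.01, 0.1, 1 or 10 μM, 1.5 h at room temperature. Products resolved by SDS-PAGE, immunoblotted and detected by ECL; densitometry used for semiquantitation.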

Assay [2] concerns the target T1, NEDD8-activating enzyme E1 regulatory subunit (Homo sapiens) (UniProt Q13564).
T1 sequence (whole entry): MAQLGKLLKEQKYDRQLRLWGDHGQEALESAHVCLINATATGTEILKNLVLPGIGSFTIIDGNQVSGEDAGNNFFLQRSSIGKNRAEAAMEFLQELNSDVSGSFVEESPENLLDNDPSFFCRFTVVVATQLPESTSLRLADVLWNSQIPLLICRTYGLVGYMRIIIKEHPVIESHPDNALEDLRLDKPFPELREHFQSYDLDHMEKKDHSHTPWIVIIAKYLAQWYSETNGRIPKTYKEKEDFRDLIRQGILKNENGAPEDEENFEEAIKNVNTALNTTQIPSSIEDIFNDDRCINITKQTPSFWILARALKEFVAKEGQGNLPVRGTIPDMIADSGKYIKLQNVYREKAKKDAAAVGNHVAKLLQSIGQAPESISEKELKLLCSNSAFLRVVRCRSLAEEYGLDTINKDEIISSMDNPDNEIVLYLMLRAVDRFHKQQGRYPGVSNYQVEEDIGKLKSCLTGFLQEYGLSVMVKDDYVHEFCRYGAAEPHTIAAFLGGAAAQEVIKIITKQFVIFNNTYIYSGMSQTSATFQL
Nature of the assay: Inhibition of APPBP1-mediated NEDD8 activation at […] after 1.5 hrs by Western blot analysis. For orientation: In western blotting, separated proteins are transferred to a membrane and probed.

Assay [3] deals with SUMO-activating enzyme (Homo sapiens) (UniProt Q9UBE0+Q9UBT2). Nature of the assay: Inhibition of human recombinant SAE1/2 assessed as inhibition of SUMO1-UbcH9 complex formation at 0.001 to 10 uM after 1.5 hrs by Western blot analysis. The format is protein-complex assay. Put shortly:
as §1

Assay [4] is filed under the species Homo sapiens. Nature of the assay: Inhibition of human recombinant NAE assessed as inhibition of NEDD8-UbcH12 complex formation at 0.001 to 10 uM after 1.5 hrs by Western blot analysis. The essentials:
as §1

The test system of a further assay is K562. Nature of the assay: Antiproliferative activity against human K562 cells after 72 hrs by CellTiter-Glo assay. Particulars: K562, 72 h. It counts as functional, cell-based. The essentials:
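K562 leukemia cells exposed to increasing concentrations for 72 h; growth and viability read by CellTiter-Glo luminescence.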
(In general: Cellular ATP, detected with luciferase, serves as a proxy for viable cell number.)

The species named for assay [5] is Homo sapiens. Nature of the assay: Inhibition of human recombinant UAE assessed as inhibition of UbcH6-Ub complex formation at 0.001 to 10 uM after 1.5 hrs by Western blot analysis. The essentials:
as §1

The target in assay [6] is T2, NEDD8-activating enzyme E1 catalytic subunit (Homo sapiens) (UniProt Q8TBC4).
T2 sequence (whole entry): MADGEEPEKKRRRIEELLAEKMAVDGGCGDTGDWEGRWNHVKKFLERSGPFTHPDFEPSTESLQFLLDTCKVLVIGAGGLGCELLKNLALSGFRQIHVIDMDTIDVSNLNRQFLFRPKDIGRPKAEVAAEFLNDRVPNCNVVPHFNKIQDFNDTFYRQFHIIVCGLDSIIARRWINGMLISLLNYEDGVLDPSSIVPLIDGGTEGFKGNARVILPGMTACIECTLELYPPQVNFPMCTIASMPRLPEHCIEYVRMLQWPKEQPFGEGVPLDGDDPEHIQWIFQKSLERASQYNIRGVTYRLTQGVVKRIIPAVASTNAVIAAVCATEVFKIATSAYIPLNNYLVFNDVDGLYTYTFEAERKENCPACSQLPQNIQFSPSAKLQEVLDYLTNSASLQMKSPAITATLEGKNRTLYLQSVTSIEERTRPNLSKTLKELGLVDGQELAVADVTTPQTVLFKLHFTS
Nature of the assay: Inhibition of UBA3-mediated NEDD8 activation at […] after 1.5 hrs by Western blot analysis.

The species named for assay [7] is Homo sapiens. Nature of the assay: Inhibition of human recombinant NAE assessed as inhibition of NEDD8-UbcH12 complex formation at 1 nM after 1.5 hrs by Western blot analysis. Put shortly:
as §1

Assay [8] is filed under the species Homo sapiens. Nature of the assay: Inhibition of human recombinant NAE assessed as inhibition of NEDD8-UbcH12 complex formation at >10 nM after 1.5 hrs by Western blot analysis. Put shortly: as §1
The species named for assay [9] is Homo sapiens. Nature of the assay: Inhibition of human recombinant NAE assessed as inhibition of NEDD8-UbcH12 complex formation at <10 nM after 1.5 hrs by Western blot analysis. The essentials:
as §1

The species entered for assay [10] is Homo sapiens. Nature of the assay: Inhibition of human recombinant NAE assessed as inhibition of NEDD8-UbcH12 complex formation at 10 nM after 1.5 hrs by Western blot analysis. Put shortly: as §1

Ubiquitin-like modifier-activating enzyme 5 (Homo sapiens), sequence (Q9GZZ9 whole entry): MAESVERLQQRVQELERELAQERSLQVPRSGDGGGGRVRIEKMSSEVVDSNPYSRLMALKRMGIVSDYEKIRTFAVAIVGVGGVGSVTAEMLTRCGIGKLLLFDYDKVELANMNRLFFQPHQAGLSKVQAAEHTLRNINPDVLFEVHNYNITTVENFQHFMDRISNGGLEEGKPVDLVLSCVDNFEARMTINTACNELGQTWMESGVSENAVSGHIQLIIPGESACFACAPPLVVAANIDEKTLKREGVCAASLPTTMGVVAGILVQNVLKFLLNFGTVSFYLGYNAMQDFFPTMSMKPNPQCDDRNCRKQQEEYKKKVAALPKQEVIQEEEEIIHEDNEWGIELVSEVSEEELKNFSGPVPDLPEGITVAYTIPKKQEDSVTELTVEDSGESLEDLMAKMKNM

As a reminder, the inhibition is the change of the read-out against control, counted positive when it falls. The term EC50 denotes the concentration at which the effect is half-maximal. With `NS(=O)(=O)OC[C@H]1O[C@@H](n2cnc3c(N[C@H]4CCc5ccccc54)ncnc32)[C@H](O)[C@@H]1O`, the inhibition entry in [1] is “inactive”. Also, the inhibition entry (in assay [2]; in assay [3]; in the assay listed under Homo sapiens [4]; in the assay filed under Homo sapiens [5]; in assay [6]) was “Active” throughout. This compound also had an EC50 with K562 of 125 nM.

`CCCCNc1ncnc2c1ncn2[C@@H]1O[C@H](COS(N)(=O)=O)[C@@H](O)[C@H]1O`: the inhibition in the assay listed under Homo sapiens [7] was below 58%. The inhibition entry in the assay listed under Homo sapiens [8] was “Active”.

Turning to `CN(Cc1ccco1)c1ncnc2c1ncn2[C@@H]1O[C@H](COS(N)(=O)=O)[C@@H](O)[C@H]1O`, the inhibition result (in assay [1]; in the assay filed under Homo sapiens [9]) was “inactive” throughout. Besides, the inhibition result (in [3]; in the assay filed under Homo sapiens [4]; in the assay listed under Homo sapiens [8]; in the assay listed under Homo sapiens [5]) was “Active” in each case. Besides, in the assay on K562, the EC50 was above 1000 nM.

Regarding `CCCCN(C)c1ncnc2c1ncn2[C@@H]1O[C@H](COS(N)(=O)=O)[C@@H](O)[C@H]1O`, the inhibition result in the assay listed under Homo sapiens [8] was “Active”. For the same compound, the inhibition entry in the assay filed under Homo sapiens [9] is “inactive”.

Turning to `CCN(c1ncnc2c1ncn2[C@@H]1O[C@H](COS(N)(=O)=O)[C@@H](O)[C@H]1O)C(C)C`, in the assay listed under Homo sapiens [8], the inhibition result was “Active”. Besides, the inhibition entry in the assay filed under Homo sapiens [9] was “inactive”.

Take `CC(C)Nc1ncnc2c1ncn2[C@@H]1O[C@H](COS(N)(=O)=O)[C@@H](O)[C@H]1O`: the inhibition entry in [1] is “inactive”. The inhibition result (in assay [3]; in the assay filed under Homo sapiens [4]; in the assay filed under Homo sapiens [8]; in the assay filed under Homo sapiens [5]) was “Active” throughout.

On to `NS(=O)(=O)OC[C@H]1O[C@@H](n2cnc3c(NCc4ccoc4)ncnc32)[C@H](O)[C@@H]1O`, for which, in the assay filed under Homo sapiens [10], the inhibition is 100%. The inhibition result in the assay listed under Homo sapiens [8] was “Active”.
